Screening results as filed in PubChem.
Shown are actives, neighbours in structure and some others; about 3.5% of the full set was active somewhere.
MrgX1 ag = agonists of human MrgX1 receptor; MrgX1-HEK293 cells, Fluo-4 calcium fluorescence, agonist mode; active compounds read high; AID 588627; 0.44% of 310,000 active; B-score at 10 µM; Q96LB2;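 active = calcium response B-score plate-corrected fluorescence ratio at least 3 library SD, with starting fluorescence B-score inside 5 SD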
Target sequence (Q96LB2 whole entry, looked up): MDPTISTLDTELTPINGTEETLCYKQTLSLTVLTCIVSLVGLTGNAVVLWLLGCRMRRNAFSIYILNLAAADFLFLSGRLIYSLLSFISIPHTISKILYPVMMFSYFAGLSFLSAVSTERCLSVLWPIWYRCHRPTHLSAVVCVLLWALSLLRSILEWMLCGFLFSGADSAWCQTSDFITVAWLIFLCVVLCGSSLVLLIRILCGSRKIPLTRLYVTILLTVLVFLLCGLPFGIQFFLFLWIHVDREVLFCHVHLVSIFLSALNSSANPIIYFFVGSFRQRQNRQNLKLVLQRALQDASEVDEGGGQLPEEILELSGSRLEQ
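Test system: HEK293 cells stably expressing human MrgX1 receptor; Input: fifteen thousand cells per well; Dosing: compound delivered in addition one of three; Schedule: overnight seeding, then 1 h dark dye loading; Technique: Fluo-4 NW calcium fluorescence; Measure: B-scored fluorescence response ratio; Controls: positive and negative controls per plate.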
MrgX1 PAM = human MrgX1 positive allosteric modulation, primary screen | AID 588675 | MrgX1-HEK293, Fluo-4 calcium flux, FDSS; active compounds read high | 0.63% of 310,000 active | Q96LB2 | B-score at 10 µM;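 active = plate-corrected calcium response at least 3 library SD above typical, normal starting fluorescence, not activating the receptor alone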;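 also: compound read alongside a low EC10 to EC30 dose of BAM8-22 agonist; peak minus trough fluorescence over baseline measured at the second addition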
RGS4 inh = inhibitors of human RGS4 | P49798 | HEK293 M3R/RGS4 inducible, Fluo-4 calcium flux; active compounds read high; triggered by carbachol at its EC20 | B-score at 10 µM | 0.45% of 310,000 active | AID 463165;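 active = B-score, a plate-corrected calcium signal, over three deviations above library mean, with baseline fluorescence within five deviations of library mean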;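 also: RGS4 expression induced by doxycycline in cells with stable M3 receptor; B-score is computed from the integrated fluorescence ratio over baseline after carbachol; higher B-score means a larger calcium signal and so more RGS4 inhibition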
Target sequence (P49798 whole entry, looked up): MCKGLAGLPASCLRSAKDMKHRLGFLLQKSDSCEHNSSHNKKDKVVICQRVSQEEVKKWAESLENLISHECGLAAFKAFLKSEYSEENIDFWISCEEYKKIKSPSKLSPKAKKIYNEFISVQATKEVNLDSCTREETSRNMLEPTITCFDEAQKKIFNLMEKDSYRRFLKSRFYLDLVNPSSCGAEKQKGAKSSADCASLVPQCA
MrgX1 antag = human MrgX1 receptor antagonism, primary screen. MRGX1-HEK293 calcium flux, Fluo-4, BAM8-22 antagonism; active compounds read low. 1.3% of 310,000 active. Q96LB2. B-score at 10 µM;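 active = calcium-response B-score plate-corrected more than 3 library SD below zero, starting fluorescence within 5 deviations, no agonist response on first addition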;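 also: peak minus trough fluorescence over baseline after final BAM8-22 challenge near maximal dose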
RGS4 act = RGS4 potentiation or activation | HEK293 M3R/inducible RGS4, carbachol calcium flux Fluo4; active compounds read low | B-score at 10 µM | 0.92% of 310,000 active;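 active = B-score of the integrated calcium signal more than 4 SD below the library mean, with starting fluorescence not abnormally high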;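 also: negative B-score means reduced calcium response which marks RGS4 activation or potentiation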
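Detection: kinetic calcium fluorescence imaging with Fluo4-AM dye, 2 µM / Material: HEK293 cells with stable M3R and inducible RGS4 / Schedule: recording 10 s baseline at 1 Hz, 100 s post-agonist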
MrgX1 ant reconf = confirmation of human MrgX1 receptor antagonists | remaining BAM8-22 calcium response % of control (active compounds read low), % at 10 µM | AID 602420 | 19% of 2,300 active | shares compounds with MrgX1 antag | MrgX1-HEK293, BAM8-22 calcium flux, Fluo-4; active compounds read low;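 active = remaining agonist calcium response no higher than 100% minus 3 SD of agonist-only control wells, with starting fluorescence near control levels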;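 also: agonist BAM8-22 given at a near maximal EC90 to ECmax level; peak minus minimum fluorescence divided by baseline after agonist addition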
HEK293 Ca flux = activity in parental HEK293 cells lacking MrgX1; 2% of 4,000 active; Fluo-4 calcium fluorescence, FDSS; fluorescence ratio F(max-min)/F0 at 10 µM; AID 624111; shares compounds with MrgX1 antag;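 active = duplicate-averaged calcium fluorescence ratio at least three times the standard deviation of buffer wells, a nonspecific response in parental cells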
HEK293 Ca counter = counter-screen for MrgX1 allosteric activators: effect in parental HEK293 cells; shares compounds with MrgX1 antag; parental HEK293 calcium flux, Fluo-4 fluorescence ratio; active compounds read high; fluorescence ratio F(max-min)/F0 at 10 µM; 0.4% of 4,000 active;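 active = calcium fluorescence ratio, averaged over duplicates, at least 3 SD of the buffer-well ratio, meaning a nonspecific response in receptor-free cells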;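 also: untransfected parental HEK293 lacking MrgX1 used as counterscreen for MrgX1 allosteric activators; fluorescence change taken during the second addition on a kinetic imager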
HEK293 Ca cntr2 = activity in parental HEK293 cells lacking MrgX1 receptor; 8.7% of 4,000 active; Fluo-4 calcium fluorescence (FDSS); active compounds read high; AID 624115; shares compounds with MrgX1 antag; fluorescence ratio F(max-min)/F0 at 10 µM;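 active = calcium fluorescence ratio at least three times the spread of buffer wells, meaning a non-specific response in parental cells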
Starred values were filed as active, the others as inactive; i = inactive; . = no result given.

SMILES	MrgX1 ag	MrgX1 PAM	RGS4 inh	MrgX1 antag	RGS4 act	MrgX1 ant reconf	HEK293 Ca flux	HEK293 Ca counter	HEK293 Ca cntr2
O=C(Nc1ccc2c(c1)OCCO2)C1CC(O)CN1C(=O)Nc1ccccc1 (stereo unspecified)	i	i	i	i	i	.	.	.	.
N#CC1=C(N)Oc2cc3c(cc2C1c1ccc(Cl)cc1)OCO3 (stereo unspecified)	i	i	i	-7.9*	i	i	i	i	i
Cc1c(C(=O)Nc2nccs2)oc2c(Cl)cccc12	i	i	i	i	i	.	.	.	.
COc1ccc(S(=O)(=O)n2ccnc2C)c(C)c1C	i	i	i	i	i	.	.	.	.
CC(C(=O)N=c1sc2ccccc2n1C)N1C(=O)C2CC=CCC2C1=O (stereo unspecified)	i	i	i	-4.7*	i	i	i	i	i
CCOC(=O)CCc1c(C)nc2cc(C3CCCN(C(=O)OC(C)(C)C)C3)[nH]n2c1=O (stereo unspecified)	i	i	.	-5.4*	.	i	i	i	i
COC(=O)[C@@H]1C[C@@]2(Br)c3ccccc3N(S(=O)(=O)c3ccccc3)[C@H]2N1C(=O)OC	i	i	i	-6*	i	i	i	i	61*
CC(=O)c1ccc(NC(=O)/C(=C\c2ccccc2)NC(=O)c2ccco2)cc1	i	i	i	i	i	.	.	.	.
O=C1c2ccccc2NC(c2ccc(Cl)cc2Cl)N1O (stereo unspecified)	i	i	i	i	i	.	.	.	.
c1coc(C2Nc3ccccc3-c3nc4ccccc4n32)c1 (stereo unspecified)	i	i	i	-6.3*	i	i	i	i	i
CCn1c(C)c(C(C)=O)c(N2CCN(c3ccccc3)CC2)nc1=S	i	i	i	-8.9*	i	i	i	i	i
COc1ccccc1NC(=O)CSCc1nc2ccccc2[nH]1	i	i	i	i	i	.	.	.	.
CC(O)c1nc2ccccc2n1CC(=O)N1CCN(c2ccccc2)CC1 (stereo unspecified)	i	i	i	i	i	.	.	.	.
CC(C)Cc1nnc(NC(=O)CCC(=O)N2CCN(C3CCCC3)CC2)s1	i	i	i	i	i	.	.	.	.
C=CCn1c(CCCNC(=O)c2ccccc2OC)nc2ccccc21	i	i	i	i	i	.	.	.	.
Cc1ccc(N(CC(=O)N2CCN(C3CCCCC3)CC2)S(=O)(=O)c2cccnc2)cc1	i	i	.	-8.8*	.	i	i	i	i
Cc1cccc2cc3c(N)c(C(=O)N4CCc5ccccc54)sc3nc12	i	i	i	-8.4*	i	i	0.48*	i	59*
Nc1c(-c2cccc(Cl)c2)cnn1-c1cccc(C(F)(F)F)c1	i	i	i	i	i	.	.	.	.
CC(C)(C)c1ccc(OCCC(=O)OCC(=O)NC2CCS(=O)(=O)C2)cc1 (stereo unspecified)	i	i	i	-5.3*	i	i	i	i	i
O=C(Nc1ccccc1)/C(=C/c1ccccc1)c1ccccc1	i	i	i	i	i	.	.	.	.
Cc1cccc(Nc2nc(NCc3ccco3)nc(N)c2[N+](=O)[O-])c1	i	i	i	i	i	.	.	.	.
C/C(=N\N=C1\NC(=O)C(CC(=O)Nc2ccc(Cl)cc2)S1)c1ccco1 (stereo unspecified)	i	i	i	i	i	.	.	.	.
COC(=O)c1sc(S(=O)(=O)N2CCCCC2C(=O)O)c(C(=O)OC)c1C (stereo unspecified)	i	i	i	-5.4*	i	i	i	i	i
CC(NC(=O)[C@H](C)NC(=O)[C@@H]1CSC2c3ccccc3C(=O)N21)c1ccccc1 (stereo partly specified)	i	i	i	i	i	.	.	.	.
COC(=O)c1cc(C#N)c(OC)nc1C	i	i	i	-5.1*	i	i	i	i	i
SMILES	MrgX1 ag	MrgX1 PAM	RGS4 inh	MrgX1 antag	RGS4 act	MrgX1 ant reconf	HEK293 Ca flux	HEK293 Ca counter	HEK293 Ca cntr2
CCOc1cc(S(=O)(=O)NCc2cccnc2)c(C)cc1C	i	i	i	-4.9*	i	i	i	i	i
CCOc1ccc(/C=C(\C#N)C(=O)NC2CC2)c(OCC)c1	i	i	i	i	i	.	.	.	.
CCOC(=O)c1ccc(NC(=O)c2c(Cl)cc(C)nc2C)cc1	i	i	i	i	i	.	.	.	.
O=C(Oc1cccc(-n2cnnn2)c1)c1ccco1	i	i	i	-6.5*	i	79%*	i	i	i
Cc1cc(NC(=O)c2cccnc2)ccc1Br	i	i	i	-7.5*	i	i	i	i	i
COc1ccc(NC(=O)CSc2nnc3c4c(nc(-c5ccccc5)n23)CC(C)(C)OC4)cc1	i	i	i	-7.2*	i	i	i	i	i
COC(=O)CCCC(=O)N1CCCC(CCC(=O)NCc2ccc(F)c(F)c2)C1 (stereo unspecified)	i	i	i	i	i	.	.	.	.
CCOC(=O)c1ccc2c(c1)N(CC(=O)N1CCCC1)C(=O)C(C)(C)O2	i	i	i	i	i	.	.	.	.
CCc1ccccc1NC(=O)CSc1nnc(-c2ccco2)n1N	i	i	i	-6.7*	i	i	i	i	i
CC1(C)CSC(=NCCc2ccccc2)N1	i	i	i	i	i	.	.	.	.
COCCN1Cc2cccc(C(=O)Nc3ccc(C)cc3)c2C1=O	i	i	i	-7.6*	i	81%*	i	i	i
COC(=O)CS(=O)(=O)c1cc(Br)cc2c1N(C(C)=O)CC2	i	i	i	-5.4*	i	i	i	i	65*
